Assay results published in ChEMBL document CHEMBL1152430, “Selective inhibition of nicotinamide adenine dinucleotide kinases by dinucleoside disulfide mimics of nicotinamide adenine dinucleotide analogues” (Bioorg Med Chem, 2009).
Activity calls are given as the source filed them. No cut-off for these calls is given here.

Legend:
[1] = Binding affinity to penicillopepsin
[2] = (§1) Inhibition of human IMPDH
[3] = biological target: T1, NAD kinase (Mycobacterium tuberculosis, UniProt P9WHV7); test: Inhibition of Mycobacterium tuberculosis NAD kinase by modified HPLC based assay
T1 sequence (P9WHV7 whole entry): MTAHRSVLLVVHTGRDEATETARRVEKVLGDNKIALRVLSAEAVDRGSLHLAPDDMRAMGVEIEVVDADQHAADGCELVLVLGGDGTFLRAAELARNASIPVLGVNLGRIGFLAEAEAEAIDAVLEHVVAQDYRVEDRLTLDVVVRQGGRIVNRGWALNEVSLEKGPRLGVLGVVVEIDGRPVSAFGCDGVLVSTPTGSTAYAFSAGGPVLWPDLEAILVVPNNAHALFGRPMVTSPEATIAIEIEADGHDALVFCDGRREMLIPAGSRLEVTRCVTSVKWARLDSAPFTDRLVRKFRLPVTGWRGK
Method in brief: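 Purified-to-homogeneity M. tuberculosis NAD kinase incubated at 37 °C in 50 mM Tris/HCl pH 8.0, 20 mM MgCl₂ with ATP and NAD substrates, without or with varying inhibitor concentrations. Reaction stopped with HClO₄, neutralized with K₂CO₃, nucleotides resolved by reversed-phase C18 HPLC with potassium phosphate pH 6.0/methanol gradient.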

[4] = biological target: T2, NAD kinase (Homo sapiens, UniProt O95544); test: Inhibition of human NAD kinase by modified HPLC based assay
T2 sequence (O95544 whole entry): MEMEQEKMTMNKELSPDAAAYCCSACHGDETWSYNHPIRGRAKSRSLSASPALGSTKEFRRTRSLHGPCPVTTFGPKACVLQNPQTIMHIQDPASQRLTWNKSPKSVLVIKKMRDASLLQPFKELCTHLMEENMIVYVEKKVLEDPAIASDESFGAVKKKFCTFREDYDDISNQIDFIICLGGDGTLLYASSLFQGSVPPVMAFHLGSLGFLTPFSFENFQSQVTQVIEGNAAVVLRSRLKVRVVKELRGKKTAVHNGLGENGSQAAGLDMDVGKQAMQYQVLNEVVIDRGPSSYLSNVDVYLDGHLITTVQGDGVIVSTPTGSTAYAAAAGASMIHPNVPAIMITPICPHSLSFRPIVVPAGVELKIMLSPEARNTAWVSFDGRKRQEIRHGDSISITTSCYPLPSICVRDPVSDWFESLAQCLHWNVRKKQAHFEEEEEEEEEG

[5] = organism: Homo sapiens; test: as §1
[6] = biological target: L-lactate dehydrogenase (Homo sapiens) (UniProt V9HWB9); test: Inhibition of human LDH
[7] = biological target: Inosine-5'-monophosphate dehydrogenase 1 (Homo sapiens) (UniProt P20839); test: Inhibition of human IMPDH1 at 100 uM
[8] = biological target: Inosine-5'-monophosphate dehydrogenase 2 (Homo sapiens) (UniProt P12268); test: Inhibition of human IMPDH2 at 100 uM
[9] = biological target: L-lactate dehydrogenase (Homo sapiens) (UniProt V9HWB9); test: Inhibition of human LDH at 100 uM
[10] = Inhibition of Listeria monocytogenes NADK1
[11] = Inhibition of horse liver alcohol dehydrogenase; set-up: species or system Equus caballus

Chain of Inosine-5'-monophosphate dehydrogenase 2 (Homo sapiens) (P12268 2-514 limits assumed): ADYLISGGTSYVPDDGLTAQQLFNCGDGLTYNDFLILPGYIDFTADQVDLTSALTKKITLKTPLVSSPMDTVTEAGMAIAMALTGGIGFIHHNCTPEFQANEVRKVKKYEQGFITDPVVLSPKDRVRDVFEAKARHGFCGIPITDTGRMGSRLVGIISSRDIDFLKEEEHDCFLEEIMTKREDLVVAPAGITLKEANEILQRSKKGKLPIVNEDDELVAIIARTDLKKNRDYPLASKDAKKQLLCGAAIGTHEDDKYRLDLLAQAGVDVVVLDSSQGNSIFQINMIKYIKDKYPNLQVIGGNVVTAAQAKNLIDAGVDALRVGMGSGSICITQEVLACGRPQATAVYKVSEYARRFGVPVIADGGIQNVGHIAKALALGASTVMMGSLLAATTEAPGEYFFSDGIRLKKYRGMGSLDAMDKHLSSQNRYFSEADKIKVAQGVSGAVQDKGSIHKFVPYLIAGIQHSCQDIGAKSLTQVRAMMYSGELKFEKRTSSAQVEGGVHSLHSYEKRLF
Chain of Inosine-5'-monophosphate dehydrogenase 1 (Homo sapiens) (P20839 2-514 limits assumed): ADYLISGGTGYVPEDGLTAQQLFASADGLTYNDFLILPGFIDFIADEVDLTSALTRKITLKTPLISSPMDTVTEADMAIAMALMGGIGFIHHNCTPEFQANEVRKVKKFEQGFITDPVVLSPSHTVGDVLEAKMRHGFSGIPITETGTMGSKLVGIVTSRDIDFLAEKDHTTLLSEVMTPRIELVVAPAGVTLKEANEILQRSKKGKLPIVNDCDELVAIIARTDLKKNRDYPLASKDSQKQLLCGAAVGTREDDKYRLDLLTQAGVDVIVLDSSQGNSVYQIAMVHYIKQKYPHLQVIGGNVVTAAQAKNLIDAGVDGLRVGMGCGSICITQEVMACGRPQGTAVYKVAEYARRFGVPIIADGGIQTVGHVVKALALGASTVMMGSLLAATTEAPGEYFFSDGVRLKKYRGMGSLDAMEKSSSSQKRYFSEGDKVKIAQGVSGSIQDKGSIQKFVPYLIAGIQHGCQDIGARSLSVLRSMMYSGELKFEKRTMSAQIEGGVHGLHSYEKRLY

SMILES	IC50 ([3]; read-out: IC50)	IC50 ([4]; read-out: IC50)	inhibition [7]	inhibition [8]	inhibition [9]	other results
COC(=O)[C@@H]1Cc2cccc(c2)CNC(=O)C[C@H](NC(=O)[C@@H](NC(=O)CC(C)C)C(C)C)C(=O)N[C@@H](CC(C)C)P(=O)(O)O1	–	–	–	–	–	Ki [1]: 0.0001 µM
CCc1nc(N)c2ncn([C@@H]3O[C@H](COP(=O)(O)OP(=O)(O)OC[C@H]4O[C@@H](c5nc(C(N)=O)cs5)[C@H](O)[C@@H]4O)[C@@H](O)[C@H]3O)c2n1	–	–	–	–	–	Ki [2]: 0.001 µM
COC(=O)[C@H](Cc1ccccc1)OP(=O)(O)[C@H](CC(C)C)NC(=O)[C@H](CC(N)=O)NC(=O)[C@@H](NC(=O)CC(C)C)C(C)C	–	–	–	–	–	Ki [1]: 0.042 µM
NC(=O)c1csc([C@@H]2O[C@H](CSSC[C@H]3O[C@@H](n4cnc5c(N)ncnc54)[C@H](O)[C@@H]3O)[C@@H](O)[C@H]2O)n1	80 µM	110 µM	inactive	inactive	inactive	inhibition [5]: inactive; inhibition [6]: inactive
NC(=O)c1csc([C@@H]2O[C@H](CSSC[C@H]3O[C@@H](c4nc(C(N)=O)cs4)[C@H](O)[C@@H]3O)[C@@H](O)[C@H]2O)n1	–	–	inactive	inactive	inactive	IC50 [3]: Not Active; IC50 [4]: Not Active; inhibition [5]: inactive; inhibition [6]: inactive
Nc1ncnc2c1ncn2[C@@H]1O[C@H](CSSC[C@H]2O[C@@H](n3cnc4c(N)ncnc43)[C@H](O)[C@@H]2O)[C@@H](O)[C@H]1O	45 µM	87 µM	inactive	inactive	inactive	Ki [10]: 20 µM; inhibition [5]: inactive; inhibition [6]: inactive
C[C@@]1(O)[C@@H](CSSC[C@H]2O[C@@H](n3cnc4c(N)ncnc43)[C@H](O)[C@]2(C)O)O[C@@H](n2cnc3c(N)ncnc32)[C@@H]1O	–	–	inactive	inactive	inactive	IC50 [3]: Not Active; IC50 [4]: Not Active
C[C@@]1(O)[C@H](O)[C@@H](CSSC[C@H]2O[C@@H](n3cnc4c(N)ncnc43)[C@](C)(O)[C@@H]2O)O[C@H]1n1cnc2c(N)ncnc21	500 µM	280 µM	inactive	inactive	inactive	–
NC(=O)c1cccc([C@@H]2O[C@H](COP(=O)(O)OP(=O)(O)OC[C@H]3O[C@@H](n4cnc5c(N)ncnc54)[C@H](O)[C@@H]3O)[C@@H](O)[C@H]2O)c1 [BENZAMIDEADENINEDINUCLEOSIDE]	200 µM	–	–	–	–	–
NC(=O)c1csc([C@@H]2O[C@H](COP(=O)(O)OP(=O)(O)OC[C@H]3O[C@@H](n4cnc5c(N)nc(I)nc54)[C@H](O)[C@@H]3O)[C@@H](O)[C@H]2O)n1	–	–	–	–	–	Ki [2]: 0.02 µM
C#Cc1nc(N)c2ncn([C@@H]3O[C@H](COP(=O)(O)OP(=O)(O)OC[C@H]4O[C@@H](c5nc(C(N)=O)cs5)[C@H](O)[C@@H]4O)[C@@H](O)[C@H]3O)c2n1	–	–	–	–	–	Ki [2]: 0.01 µM
Nc1ncnc2c1ncn2[C@@H]1O[C@H](CSSC[C@H]2O[C@@H](n3c(Br)nc4c(N)ncnc43)[C@H](O)[C@@H]2O)[C@@H](O)[C@H]1O	14 µM	6 µM	inactive	inactive	inactive	–
NC(=O)c1csc([C@@H]2O[C@H](COP(=O)(O)OP(=O)(O)OC[C@H]3O[C@@H](n4cnc5c(N)ncnc54)[C@H](O)[C@@H]3O)[C@@H](O)[C@H]2O)n1 [TIAZOFURIN ADENINE DINUCLEOTIDE]	–	–	–	–	–	Ki [11]: 0.001 µM; Ki [2]: 0.1 µM
Nc1ncnc2c1nc(-c1ccccc1)n2[C@@H]1O[C@H](CSSC[C@H]2O[C@@H](n3c(-c4ccccc4)nc4c(N)ncnc43)[C@H](O)[C@@H]2O)[C@@H](O)[C@H]1O	–	45 µM	inactive	inactive	inactive	IC50 [3]: Not Active
Nc1ncnc2c1nc(Br)n2[C@@H]1O[C@H](CSSC[C@H]2O[C@@H](n3c(Br)nc4c(N)ncnc43)[C@H](O)[C@@H]2O)[C@@H](O)[C@H]1O	19 µM	6 µM	inactive	inactive	inactive	–
